How the values were obtained:
Rattus norvegicus [1] = assay: Activity at AChE in Charles Foster rat hypothalamus assessed as substrate hydrolyzed per mg of protein at 5 mg/kg, po for 8 days by Ellman's method (reference value: 40.50 +/- 0.76 mol/min); type: functional
[2] = Selectivity ratio of IC50 for human serum BChE to IC50 for electric eel AChE
In short: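 Ratio of IC50 (BChE) to IC50 (AChE). Both came from Ellman assays at 0.1 M phosphate pH 8.0 and 0.02 unit/mL enzyme: AChE (stock in phosphate buffer) with acetylthiocholine, human serum BChE (stock in 0.1% gelatine) with butyrylthiocholine.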

Acetylcholinesterase [3] = molecular target: T1, Acetylcholinesterase (Electrophorus electricus, UniProt O42275); assay: Inhibition of electric eel AChE using acetylthiocholine iodide as substrate preincubated for 20 mins prior to substrate addition by Ellman's method
Rattus norvegicus [4] = assay: Cognitive enhancing effect in Wistar rat assessed as reversal of learning impairment measured as transfer latency at 10 mg/kg, po for 8 days measured on second day of test by elevated plus maze test (reference value: 66.824 +/- 0.47 seconds); type: functional
In short: (§1)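 Oral dosing at 5 or 10 mg/kg for 8 days, suspended in 0.3% carboxymethyl cellulose; vehicle-treated controls. Transfer latency on elevated plus maze measured on first and second days of exposure (treatment days 7 and 8). Mean ± SEM, n = 6, one-way ANOVA versus vehicle control.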

Cholinesterase [5] = molecular target: T2, Cholinesterase (Homo sapiens, UniProt P06276); assay: Inhibition of human serum BChE using butyrylthiocholine iodide as substrate preincubated for 20 mins prior to substrate addition by Ellman's method
In short: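 Human serum BChE was dissolved in 0.1% gelatine. The final mix held 0.1 M phosphate pH 8.0, DTNB, 0.02 unit/mL enzyme and butyrylthiocholine iodide. Five inhibitor concentrations spanning 20–80% inhibition were preincubated with enzyme for 20 min at 37 °C, then substrate was added. Rate was read at 412 nm over 5 min against an enzyme-free blank. Each point was run in triplicate, and IC50 was read graphically from log concentration–% inhibition curves.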

Rattus norvegicus [6] = assay: Activity at AChE in Charles Foster rat hippocampus assessed as substrate hydrolyzed per mg of protein at 5 mg/kg, po for 8 days by Ellman's method (reference value: 47.50 +/- 0.84 mol/min); type: functional
Rattus norvegicus [7] = assay: Activity at AChE in Charles Foster rat prefrontal cortex assessed as substrate hydrolyzed per mg of protein at 10 mg/kg, po for 8 days by Ellman's method (reference value: 45.83 +/- 0.94 mol/min); type: functional
Rattus norvegicus [8] = assay: Activity at AChE in Charles Foster rat prefrontal cortex assessed as substrate hydrolyzed per mg of protein at 5 mg/kg, po for 8 days by Ellman's method (reference value: 45.83 +/- 0.94 mol/min); type: functional
Rattus norvegicus [9] = assay: Toxicity in albino rat assessed as mortality upto 100 mg/kg after 30 mins to 48 hrs; type: organism-based; set-up: dose 100 mg/kg; conditions: in vivo
In short: (§2)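 Acute toxicity followed OECD guidelines. Nulliparous, non-pregnant female albino rats (120–150 g) were fasted overnight with water ad libitum. Graded oral doses up to 100 mg/kg were given in 0.3% carboxymethyl cellulose. Rats were observed continuously for 30 min, at 2 h and up to 48 h for behavioural or autonomic changes, tremors, convulsions, salivation, diarrhoea, sleep, lacrimation, cardiovascular signs, feeding and mortality.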

Rattus norvegicus [10] = assay: (§3) Cognitive enhancing effect in Charles Foster rat assessed as reversal of scopolamine-induced amnesia measured as transfer latency at 5 mg/kg, po for 8 days administered 1 hr prior to scopolamine-challenge on day 7 measured on same day by elevated plus maze test (reference value: 67.83 +/- 0.94 seconds); type: functional
Rattus norvegicus [11] = assay: (§4) Cognitive enhancing effect in Charles Foster rat assessed as reversal of scopolamine-induced amnesia measured as transfer latency at 5 mg/kg, po for 8 days administered 1 hr prior to scopolamine-challenge on day 7 measured on day 8 by elevated plus maze test (reference value: 62.17 +/- 0.47 seconds); type: functional
Rattus norvegicus [12] = assay: as §4, with “10” for “5”; type: functional
Rattus norvegicus [13] = assay: Cognitive enhancing effect in po dosed Wistar rat assessed as reversal of learning impairment measured as transfer latency administered for 8 days by elevated plus maze test; type: functional, organism-based; in short: as §1
Rattus norvegicus [14] = assay: Toxicity in albino rat assessed as change in normal behavioral response upto 100 mg/kg after 30 mins to 48 hrs; type: organism-based; set-up: dose 100 mg/kg; conditions: in vivo; in short: as §2
Rattus norvegicus [15] = assay: Activity at AChE in Charles Foster rat hypothalamus assessed as substrate hydrolyzed per mg of protein at 10 mg/kg, po for 8 days by Ellman's method (reference value: 40.50 +/- 0.76 mol/min); type: functional
Rattus norvegicus [16] = assay: Activity at AChE in Charles Foster rat hippocampus assessed as substrate hydrolyzed per mg of protein at 10 mg/kg, po for 8 days by Ellman's method (reference value: 47.50 +/- 0.84 mol/min); type: functional
Rattus norvegicus [17] = assay: as §3, with “10” for “5”; type: functional
Rattus norvegicus [18] = assay: Cognitive enhancing effect in Wistar rat assessed as reversal of learning impairment measured as transfer latency at 5 mg/kg, po for 8 days measured on second day of test by elevated plus maze test (reference value: 66.824 +/- 0.47 seconds); type: functional; in short: as §1
Rattus norvegicus [19] = assay: Cognitive enhancing effect in Wistar rat assessed as reversal of learning impairment measured as transfer latency at 5 mg/kg, po for 8 days measured on first day of test by elevated plus maze test (reference value: 70.846 +/- 0.76 seconds); type: functional; in short: as §1
Rattus norvegicus [20] = assay: Cognitive enhancing effect in Wistar rat assessed as reversal of learning impairment measured as transfer latency at 10 mg/kg, po for 8 days measured on first day of test by elevated plus maze test (reference value: 70.846 +/- 0.76 seconds); type: functional; in short: as §1
Cholinesterase [21] = molecular target: T2, Cholinesterase; assay: Competitive inhibition of human serum BChE using butyrylthiocholine iodide as substrate by Lineweaver-Burk plot analysis
In short: (§5)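 Ellman assay in phosphate buffer pH 8 with a fixed amount of cholinesterase. Thiocholine substrate was varied from below to above, but near, Km, with or without inhibitor. Inhibition type was assigned from Lineweaver–Burk plots.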

Acetylcholinesterase [22] = molecular target: T1, Acetylcholinesterase; assay: Competitive inhibition of electric eel AChE using acetylthiocholine iodide as substrate by Lineweaver-Burk plot analysis; in short: as §5
Cholinesterase [23] = molecular target: T2, Cholinesterase; assay: Non competitive inhibition of human serum BChE using butyrylthiocholine iodide as substrate by Lineweaver-Burk plot analysis; in short: as §5

T1 sequence (O42275 whole entry): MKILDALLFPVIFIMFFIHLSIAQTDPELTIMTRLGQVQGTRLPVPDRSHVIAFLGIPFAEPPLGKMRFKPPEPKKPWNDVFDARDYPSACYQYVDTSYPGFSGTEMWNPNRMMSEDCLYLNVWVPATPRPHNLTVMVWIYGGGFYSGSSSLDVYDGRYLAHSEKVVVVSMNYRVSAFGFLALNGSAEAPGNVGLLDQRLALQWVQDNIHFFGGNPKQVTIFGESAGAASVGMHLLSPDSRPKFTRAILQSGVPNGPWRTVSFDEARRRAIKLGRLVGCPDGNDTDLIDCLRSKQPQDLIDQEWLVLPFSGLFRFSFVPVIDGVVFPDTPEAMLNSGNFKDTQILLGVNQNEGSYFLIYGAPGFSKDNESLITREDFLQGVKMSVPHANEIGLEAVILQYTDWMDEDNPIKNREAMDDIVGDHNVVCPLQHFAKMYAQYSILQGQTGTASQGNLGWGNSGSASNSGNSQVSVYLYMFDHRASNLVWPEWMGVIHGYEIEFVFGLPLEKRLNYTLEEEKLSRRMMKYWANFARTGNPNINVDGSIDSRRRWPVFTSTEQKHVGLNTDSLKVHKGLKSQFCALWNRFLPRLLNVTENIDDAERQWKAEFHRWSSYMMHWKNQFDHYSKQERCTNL
T2 sequence (P06276 whole entry): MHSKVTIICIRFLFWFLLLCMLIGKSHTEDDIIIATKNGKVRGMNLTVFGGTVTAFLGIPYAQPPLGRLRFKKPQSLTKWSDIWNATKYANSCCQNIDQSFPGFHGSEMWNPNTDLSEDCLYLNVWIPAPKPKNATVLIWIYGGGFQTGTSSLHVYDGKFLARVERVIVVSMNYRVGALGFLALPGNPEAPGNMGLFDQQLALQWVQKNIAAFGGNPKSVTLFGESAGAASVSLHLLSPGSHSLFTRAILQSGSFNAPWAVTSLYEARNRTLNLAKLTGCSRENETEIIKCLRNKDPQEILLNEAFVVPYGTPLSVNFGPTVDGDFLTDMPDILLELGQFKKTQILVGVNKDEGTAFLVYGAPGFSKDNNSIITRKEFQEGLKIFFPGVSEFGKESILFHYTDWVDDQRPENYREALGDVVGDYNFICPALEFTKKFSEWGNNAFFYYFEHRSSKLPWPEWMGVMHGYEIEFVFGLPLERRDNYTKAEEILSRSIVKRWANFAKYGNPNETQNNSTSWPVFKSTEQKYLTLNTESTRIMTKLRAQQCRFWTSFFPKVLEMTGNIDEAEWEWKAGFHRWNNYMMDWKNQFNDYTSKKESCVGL

Row | Structure (SMILES) | Activity (Rattus norvegicus [1]) | Ratio IC50 [2] | IC50 (Acetylcholinesterase [3]; read-out: IC50) | Time (Rattus norvegicus [4]) | IC50 (Cholinesterase [5]) | Activity (Rattus norvegicus [6]) | Activity (Rattus norvegicus [7]) | Activity (Rattus norvegicus [8]) | Activity (Rattus norvegicus [9]) | Time (Rattus norvegicus [10]) | Time (Rattus norvegicus [11]) | Time (Rattus norvegicus [12]) | Activity (Rattus norvegicus [13]) | Activity (Rattus norvegicus [14]) | Activity (Rattus norvegicus [15]) | Activity (Rattus norvegicus [16]) | Time (Rattus norvegicus [17]) | Time (Rattus norvegicus [18]) | Time (Rattus norvegicus [19]) | Time (Rattus norvegicus [20]) | also measured
1 | COc1ccc(/C=N/NC(=O)Nc2ccncc2)cc1 | 35.17 mol/min | 16.3 | 48.3 µM | 48.67 s | 786 µM | 40.33 mol/min | 37.83 mol/min | 39.5 mol/min | Non-toxic | 70.17 s | 65.83 s | 63.33 s | Dose-dependent effect | Non-toxic | 36.83 mol/min | 37.5 mol/min | 67.83 s | 50.5 s | 56.17 s | 56.33 s | IC50 (Acetylcholinesterase [3]; read-out: pIC50 (converted)): 49 µM; Ki (Cholinesterase [21]): 624 µM; Ki (Acetylcholinesterase [22]): 35.5 µM
2 | NC(=O)Nc1ccncc1 | 37.5 mol/min |  | 274 µM | 60.17 s | > 1000 µM | 44.5 mol/min | 42.5 mol/min | 43 mol/min | Non-toxic | 80.83 s | 75 s | 73 s | Dose-dependent effect | Non-toxic | 37.33 mol/min | 44.17 mol/min | 77.83 s | 61.25 s | 66.2 s | 65.12 s | 
3 | O=C(N/N=C/c1ccccc1O)Nc1ccncc1 | 36.33 mol/min | 7.56 | 32.5 µM | 48.15 s | 246 µM | 39.17 mol/min | 37.5 mol/min | 39.33 mol/min | Non-toxic | 70.17 s | 65 s | 63.67 s | Dose-dependent effect | Non-toxic | 34.67 mol/min | 36.83 mol/min | 67.33 s | 49.12 s | 55.21 s | 54.19 s | IC50 (Acetylcholinesterase [3]; read-out: pIC50 (converted)): 33.1 µM; Ki (Cholinesterase [23]): 212 µM; Ki (Acetylcholinesterase [22]): 25.6 µM
4 | O=C(N/N=C/c1ccc(O)cc1O)Nc1ccncc1 | 34.83 mol/min | 13.7 | 4.26 µM | 40.33 s | 58.2 µM | 37.5 mol/min | 34.83 mol/min | 36.17 mol/min | Non-toxic | 65.57 s | 61.83 s | 57.67 s | Dose-dependent effect | Non-toxic | 32.5 mol/min | 35.03 mol/min | 65.17 s | 42.5 s | 51 s | 49.17 s | Ki (Cholinesterase [23]): 72.7 µM; Ki (Acetylcholinesterase [22]): 3.56 µM
5 | COc1cc(/C=N/NC(=O)Nc2ccncc2)ccc1O | 35.83 mol/min | 28.2 | 18.7 µM | 40.5 s | 528 µM | 39.5 mol/min | 35.5 mol/min | 36.62 mol/min | Non-toxic | 68.17 s | 64.5 s | 57.87 s | Dose-dependent effect | Non-toxic | 33.67 mol/min | 36.83 mol/min | 65 s | 46.17 s | 52 s | 49.67 s | IC50 (Acetylcholinesterase [3]; read-out: pIC50 (converted)): 19.1 µM; Ki (Cholinesterase [23]): 446 µM; Ki (Acetylcholinesterase [22]): 20.5 µM
6 | COc1cc2c(cc1OC)C(=O)C(CC1CCN(Cc3ccccc3)CC1)C2 (stereo not drawn) [DONEPEZIL] | 28.54 mol/min |  |  | 37.67 s |  | 32.38 mol/min | 28.24 mol/min | 31.25 mol/min |  | 64.2 s | 55.42 s | 53.86 s | Dose-dependent effect |  | 26.82 mol/min | 30.86 mol/min | 61.25 s | 39.1 s | 45.14 s | 43.17 s | 
7 | NNC(=O)Nc1ccncc1 | 37.47 mol/min |  | 211 µM | 59.33 s | > 1000 µM | 44.5 mol/min | 42.17 mol/min | 42.33 mol/min | Non-toxic | 78 s | 71.83 s | 69.83 s | Dose-dependent effect | Non-toxic | 37.17 mol/min | 43.67 mol/min | 75.5 s | 60.5 s | 65 s | 64 s | 
8 | O=C(N/N=C/c1ccccc1)Nc1ccncc1 | 36.5 mol/min | 10.3 | 82.3 µM | 51 s | 845 µM | 42.33 mol/min | 40.5 mol/min | 42.03 mol/min | Non-toxic | 74.17 s | 69.33 s | 66.17 s | Dose-dependent effect | Non-toxic | 35.83 mol/min | 41 mol/min | 70.33 s | 53.33 s | 59.17 s | 58.33 s | Ki (Cholinesterase [21]): 685 µM; Ki (Acetylcholinesterase [22]): 88.6 µM
9 | COc1ccc(/C=N/NC(=O)Nc2ccncc2)cc1OC | 35.33 mol/min | 33.6 | 12.7 µM | 40.5 s | 426 µM | 38.17 mol/min | 35.17 mol/min | 36.87 mol/min | Non-toxic | 67.17 s | 62.17 s | 57.17 s | Dose-dependent effect | Non-toxic | 33.17 mol/min | 35.83 mol/min | 64.83 s | 44.5 s | 52.17 s | 49.33 s | Ki (Cholinesterase [21]): 283 µM; Ki (Acetylcholinesterase [22]): 10.3 µM
